Results taken from ChEMBL document CHEMBL4043301, “Tetrahydroquinoline Ring as a Versatile Bioisostere of Tetralin for Melatonin Receptor Ligands” (J Med Chem, 2018).

What was measured:
[1] = target: T1, Melatonin receptor type 1A (Homo sapiens, UniProt P48039); experiment: Displacement of 2-[125I]-Iodomelatonin from human MT1 receptor expressed in CHO cell membranes after 120 mins by filter binding method
In short: (§1)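 Membranes from CHO cells stably expressing human MT1 or MT2 were incubated with 20 pM 2-[125I]-iodomelatonin and test drug in 50 mM Tris-HCl pH 7.4, 5 mM MgCl2, for 120 min at 37 °C. Nonspecific binding was set with 1 µM melatonin. Filtration onto PEI-soaked GF/B filters. Seven concentrations in duplicate gave IC50, converted to Ki by Cheng-Prusoff. Ki is the geometric mean of ≥2 experiments.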

[2] = target: T2, Melatonin receptor type 1B (Homo sapiens) (UniProt P49286); experiment: (§2) Intrinsic activity at human MT2 receptor expressed in CHO cell membranes after 1 hr by [35S]GTPgammaS binding assay; type: functional
T2 sequence (whole entry): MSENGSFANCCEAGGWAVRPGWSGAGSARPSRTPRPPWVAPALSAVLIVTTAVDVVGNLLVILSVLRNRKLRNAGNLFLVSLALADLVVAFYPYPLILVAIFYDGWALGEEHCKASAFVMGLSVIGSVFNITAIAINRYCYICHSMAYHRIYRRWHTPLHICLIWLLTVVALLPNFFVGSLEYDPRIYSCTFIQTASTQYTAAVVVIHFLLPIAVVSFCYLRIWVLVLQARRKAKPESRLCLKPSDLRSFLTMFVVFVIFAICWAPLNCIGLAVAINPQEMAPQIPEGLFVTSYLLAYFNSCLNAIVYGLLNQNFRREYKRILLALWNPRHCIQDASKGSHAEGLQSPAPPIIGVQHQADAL
In short: (§3)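 CHO-MT1 or MT2 membranes (20 µg/mL) were incubated with drug and 0.2 nM [35S]GTPγS for 1 h at room temperature. Buffer was 20 mM HEPES pH 7.4, 100 mM NaCl, 3 µM GDP, 3 mM MgCl2, 20 µg/mL saponin. Nonspecific binding was set with 10 µM GTPγS, followed by filtration. Seven concentrations in duplicate gave Emax, relative to 1 µM melatonin. Emax is the arithmetic mean ± SEM of ≥2 experiments.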

[3] = target: T1, Melatonin receptor type 1A; experiment: Intrinsic activity at human MT1 receptor expressed in CHO cell membranes after 1 hr by [35S]GTPgammaS binding assay; type: functional; in short: as §3
[4] = target: T3, Melatonin receptor type 1B (Homo sapiens, UniProt P49286); experiment: Displacement of 2-[125I]-Iodomelatonin from human MT2 receptor expressed in CHO cell membranes after 120 mins by filter binding method; in short: as §1
T3 sequence (P49286 whole entry): T2 sequence (whole entry)

Homo sapiens = organism: Homo sapiens; experiment: Selectivity ratio of Ki for human MT1 receptor to Ki for human MT2 receptor
[5] = target: T3, Melatonin receptor type 1B; experiment: as §2; type: functional; in short: as §3

T1 sequence (P48039 whole entry): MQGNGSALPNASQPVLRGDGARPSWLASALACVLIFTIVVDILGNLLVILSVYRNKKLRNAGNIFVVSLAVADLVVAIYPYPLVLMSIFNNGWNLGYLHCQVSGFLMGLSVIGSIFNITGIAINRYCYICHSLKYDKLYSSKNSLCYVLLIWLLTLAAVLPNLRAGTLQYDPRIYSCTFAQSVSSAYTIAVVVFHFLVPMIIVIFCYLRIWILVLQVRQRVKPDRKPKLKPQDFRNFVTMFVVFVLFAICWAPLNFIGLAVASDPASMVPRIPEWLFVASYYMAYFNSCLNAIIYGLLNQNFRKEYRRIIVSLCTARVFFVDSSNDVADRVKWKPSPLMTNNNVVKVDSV

Row | Ki [1] [nM] | Emax [2] [%] | Emax [3] [%] | Ki [4] [nM] | Ratio Ki (Homo sapiens) | EC50 [5] [nM] | EC50 [3] [nM] | Structure (SMILES)
1 | 62 | 78 | 61 | 0.23 | 270 | – | – | CCC(=O)NC[C@@H]1CCc2ccccc2[C@H]1c1ccccc1 (racemic)
2 | 22 | 41 | 29 | 2 | 11 | 1 | 20 | CCC(=O)NC1Cc2ccccc2N(c2ccccc2)C1 (racemic)
3 | 3.4 | 75 | 82 | 0.48 | 7.1 | – | – | CCC(=O)NC[C@@H]1CN(C)c2ccccc2[C@@H]1c1ccccc1 (racemic)
4 | 3.5 | 75 | 56 | 0.22 | 16 | – | – | CCC(=O)NC[C@@H]1CCc2ccccc2[C@@H]1c1ccccc1 (racemic)
5 | 59 | 28 | – | 1 | 59 | 3 | – | CC(=O)NCC1Cc2ccccc2N(Cc2ccccc2)C1 (racemic)
6 | 246 | 47 | – | 47 | 5.2 | 80 | – | CC(=O)NCC1Cc2ccccc2N(CCc2ccccc2)C1 (racemic)
7 | 892 | – | – | 6 | 149 | > 10000 | – | CCC(=O)NC1Cc2ccccc2N(Cc2ccccc2)C1 (racemic)

Continued, compound first:

Row | Structure (SMILES) | Ki [1] [nM] | Emax [2] [%] | Emax [3] [%] | Ki [4] [nM] | Ratio Ki (Homo sapiens) | EC50 [5] [nM] | EC50 [3] [nM]
8 | CCC(=O)NCC1=C(c2ccccc2)c2ccccc2CC1 | 28 | 30 | 16 | 3.8 | 7.4 | – | –
9 | CCN1CC(CNC(C)=O)Cc2ccccc21 (racemic) | 20 | 59 | – | 1 | 20 | 7 | > 10000
10 | CC(=O)NCC1CNc2ccccc2C1 (racemic) | 430 | – | – | 110 | 3.9 | – | –
11 | CC(=O)NCC1Cc2ccccc2N(c2ccccc2)C1 (racemic) [listing 1 of 2 here] | 2.4 to 3 | – | – | 0.3 to 1.2 | – | > 10000 | > 10000
12 | CC(=O)NCC1Cc2ccccc2N(C)C1 (racemic) | 83 | 32 | – | 15 | 5.5 | 10 | > 10000
13 | CC(=O)NCC1Cc2ccccc2N(c2ccccc2)C1 (racemic) [listing 2 of 2 here] | – | 10 | 27 | – | 10 | – | –
14 | CC(=O)NCC1Cc2ccccc2N(c2ccccc2)C1 (single isomer, unassigned; (-)) [listing 1 of 2 here] | 3.02 | – | – | 1.38 | – | – | –
15 | CC(=O)NCC1Cc2ccccc2N(c2ccccc2)C1 (single isomer, unassigned; (-)) [listing 2 of 2 here] | – | 29 | 30 | – | – | – | –
16 | CC(=O)NCC1Cc2ccccc2N(c2ccccc2)C1 (stereo in doubt; (+)-15e) [listing 1 of 2 here] | 1.58 | – | – | 0.78 | – | – | –
17 | CC(=O)NCC1Cc2ccccc2N(c2ccccc2)C1 (stereo in doubt; (+)-15e) [listing 2 of 2 here] | – | 5 | 25 | – | – | – | –
